The results in this text go back to ChEMBL document CHEMBL1148778, “Synthesis and characterization of nonsteroidal glucocorticoid receptor modulators for multiple myeloma” (J Med Chem, 2007).

For experiment [1], the target named is T1, Glucocorticoid receptor (Homo sapiens, UniProt P04150).
T1 sequence (P04150 whole entry): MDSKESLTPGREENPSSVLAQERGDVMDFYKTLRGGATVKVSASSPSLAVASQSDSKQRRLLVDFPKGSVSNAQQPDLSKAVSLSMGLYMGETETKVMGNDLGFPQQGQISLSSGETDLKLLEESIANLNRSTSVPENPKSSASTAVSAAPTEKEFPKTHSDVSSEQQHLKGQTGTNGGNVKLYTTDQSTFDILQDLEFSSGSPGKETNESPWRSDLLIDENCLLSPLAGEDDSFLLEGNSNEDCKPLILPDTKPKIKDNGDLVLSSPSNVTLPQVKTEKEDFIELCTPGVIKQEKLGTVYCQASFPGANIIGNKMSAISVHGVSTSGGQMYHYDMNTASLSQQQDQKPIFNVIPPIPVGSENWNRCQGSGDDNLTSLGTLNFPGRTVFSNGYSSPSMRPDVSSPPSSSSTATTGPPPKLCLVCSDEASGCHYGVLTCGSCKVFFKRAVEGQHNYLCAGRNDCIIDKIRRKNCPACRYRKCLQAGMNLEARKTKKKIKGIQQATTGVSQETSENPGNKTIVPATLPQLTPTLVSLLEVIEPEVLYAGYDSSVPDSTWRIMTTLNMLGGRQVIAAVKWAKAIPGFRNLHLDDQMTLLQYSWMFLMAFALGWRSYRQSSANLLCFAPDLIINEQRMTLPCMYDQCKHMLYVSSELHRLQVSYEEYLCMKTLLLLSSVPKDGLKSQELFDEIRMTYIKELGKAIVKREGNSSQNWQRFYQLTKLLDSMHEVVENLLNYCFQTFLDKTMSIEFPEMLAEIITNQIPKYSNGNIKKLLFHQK
In words: Binding affinity to GR.

Another experiment has as its target T2, Progesterone receptor (Homo sapiens, UniProt P06401).
T2 sequence (P06401 whole entry): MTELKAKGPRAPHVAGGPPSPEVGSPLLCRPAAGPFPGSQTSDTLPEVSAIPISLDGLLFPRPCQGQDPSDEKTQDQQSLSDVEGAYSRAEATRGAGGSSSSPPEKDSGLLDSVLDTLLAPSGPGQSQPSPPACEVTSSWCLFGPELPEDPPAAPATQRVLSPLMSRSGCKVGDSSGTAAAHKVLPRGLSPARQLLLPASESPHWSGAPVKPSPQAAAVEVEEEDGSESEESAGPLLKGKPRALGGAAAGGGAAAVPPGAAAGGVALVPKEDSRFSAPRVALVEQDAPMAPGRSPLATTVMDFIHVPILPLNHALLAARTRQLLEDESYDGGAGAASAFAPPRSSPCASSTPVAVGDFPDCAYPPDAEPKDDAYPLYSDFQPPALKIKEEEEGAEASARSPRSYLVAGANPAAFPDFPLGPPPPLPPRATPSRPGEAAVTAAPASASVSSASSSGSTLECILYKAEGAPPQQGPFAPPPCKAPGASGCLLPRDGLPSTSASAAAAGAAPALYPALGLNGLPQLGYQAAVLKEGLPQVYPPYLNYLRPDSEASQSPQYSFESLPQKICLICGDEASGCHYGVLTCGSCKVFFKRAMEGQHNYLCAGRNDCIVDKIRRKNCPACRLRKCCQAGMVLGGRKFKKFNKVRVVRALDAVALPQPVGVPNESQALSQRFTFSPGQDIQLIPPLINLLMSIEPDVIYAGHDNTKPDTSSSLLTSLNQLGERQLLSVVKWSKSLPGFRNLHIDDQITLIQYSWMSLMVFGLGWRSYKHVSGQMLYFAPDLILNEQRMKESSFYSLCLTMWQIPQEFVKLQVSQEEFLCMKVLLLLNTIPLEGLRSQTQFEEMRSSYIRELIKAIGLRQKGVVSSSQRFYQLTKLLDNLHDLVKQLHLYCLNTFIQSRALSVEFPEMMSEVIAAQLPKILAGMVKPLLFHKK
Description: Binding affinity to PR. In short, it runs like this: (§1)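 Competitive binding assays on PR and MR. Values are means of at least three separate experiments, each with triplicate determinations, ± SEM. A value without SEM comes from a single determination.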

The target in experiment [2] is T3, Mineralocorticoid receptor (Homo sapiens, UniProt P08235).
T3 sequence (P08235 whole entry): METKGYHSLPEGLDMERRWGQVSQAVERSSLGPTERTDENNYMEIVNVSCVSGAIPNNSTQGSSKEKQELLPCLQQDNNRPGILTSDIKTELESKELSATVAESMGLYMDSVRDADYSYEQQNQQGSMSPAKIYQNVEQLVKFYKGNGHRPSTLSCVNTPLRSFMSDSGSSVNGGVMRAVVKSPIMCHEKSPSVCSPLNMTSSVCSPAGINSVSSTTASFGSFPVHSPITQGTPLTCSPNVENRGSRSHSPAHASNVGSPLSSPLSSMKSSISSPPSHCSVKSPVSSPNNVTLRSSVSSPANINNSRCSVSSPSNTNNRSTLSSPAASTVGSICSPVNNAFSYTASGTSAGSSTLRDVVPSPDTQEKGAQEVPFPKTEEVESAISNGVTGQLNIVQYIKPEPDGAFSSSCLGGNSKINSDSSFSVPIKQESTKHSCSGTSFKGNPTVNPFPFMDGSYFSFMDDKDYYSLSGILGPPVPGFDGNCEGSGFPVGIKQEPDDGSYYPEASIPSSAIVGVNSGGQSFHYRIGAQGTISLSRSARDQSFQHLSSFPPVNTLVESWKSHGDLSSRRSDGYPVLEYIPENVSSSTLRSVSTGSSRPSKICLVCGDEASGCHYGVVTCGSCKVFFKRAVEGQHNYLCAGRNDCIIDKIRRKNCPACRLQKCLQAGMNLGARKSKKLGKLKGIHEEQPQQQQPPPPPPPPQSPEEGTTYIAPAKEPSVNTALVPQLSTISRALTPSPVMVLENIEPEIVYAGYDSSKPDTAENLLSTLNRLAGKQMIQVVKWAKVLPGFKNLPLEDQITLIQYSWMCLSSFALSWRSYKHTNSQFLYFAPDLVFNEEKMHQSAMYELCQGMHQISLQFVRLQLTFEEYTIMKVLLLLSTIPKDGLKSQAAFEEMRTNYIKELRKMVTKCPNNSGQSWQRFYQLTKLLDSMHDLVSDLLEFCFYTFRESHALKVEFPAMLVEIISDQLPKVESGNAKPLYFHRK
In words: Binding affinity to MR. The method in brief:
as §1

The target of the next experiment is T4, Androgen receptor (Homo sapiens, UniProt P10275).
T4 sequence (P10275 whole entry): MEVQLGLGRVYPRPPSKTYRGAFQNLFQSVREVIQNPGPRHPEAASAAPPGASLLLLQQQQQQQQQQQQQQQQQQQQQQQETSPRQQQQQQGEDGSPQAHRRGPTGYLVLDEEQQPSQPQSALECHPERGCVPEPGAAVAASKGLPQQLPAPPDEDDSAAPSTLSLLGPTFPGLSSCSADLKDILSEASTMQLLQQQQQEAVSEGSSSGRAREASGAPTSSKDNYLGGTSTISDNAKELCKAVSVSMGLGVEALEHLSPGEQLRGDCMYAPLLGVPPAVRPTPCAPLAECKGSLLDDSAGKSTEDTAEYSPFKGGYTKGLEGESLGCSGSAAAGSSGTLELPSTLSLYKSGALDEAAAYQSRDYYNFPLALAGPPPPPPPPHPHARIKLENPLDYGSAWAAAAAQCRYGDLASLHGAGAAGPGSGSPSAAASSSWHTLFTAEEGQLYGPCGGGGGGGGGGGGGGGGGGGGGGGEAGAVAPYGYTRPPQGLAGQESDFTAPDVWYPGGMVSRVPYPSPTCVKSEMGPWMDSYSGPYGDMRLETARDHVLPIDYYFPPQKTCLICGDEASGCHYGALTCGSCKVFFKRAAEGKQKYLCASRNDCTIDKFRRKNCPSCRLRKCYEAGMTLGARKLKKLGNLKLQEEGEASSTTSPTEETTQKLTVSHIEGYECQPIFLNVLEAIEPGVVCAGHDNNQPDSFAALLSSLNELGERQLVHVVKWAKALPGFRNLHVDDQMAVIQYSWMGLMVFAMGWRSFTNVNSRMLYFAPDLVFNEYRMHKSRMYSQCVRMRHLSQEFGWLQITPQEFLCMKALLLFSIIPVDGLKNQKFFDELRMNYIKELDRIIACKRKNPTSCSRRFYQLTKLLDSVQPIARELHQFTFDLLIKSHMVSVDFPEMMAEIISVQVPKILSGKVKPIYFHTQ
Description: Binding affinity to AR.

The subject of experiment [3] is RPMI-8226. Description: Inhibition of tumor growth in human RPMI8226 cells xenografted nude mouse at 3 mg/kg, po after 4 weeks relative to Dexamethasone. It is filed as functional. (In general: A xenograft is tissue or cells of one species grown in another, often human tumour cells in immunodeficient mice.)
The subject of experiment [4] is RPMI-8226. In words: Inhibition of tumor growth in human RPMI8226 cells xenografted nude mouse at 10 mg/kg, po after 4 weeks relative to Dexamethasone. The experiment is classed as functional.
In experiment [5] the test system is RPMI-8226. Description: Inhibition of tumor growth in human RPMI8226 cells xenografted nude mouse at 30 mg/kg, po after 4 weeks relative to Dexamethasone. It is filed as functional.
The target of experiment [6] is T1, Glucocorticoid receptor. Description: Antagonist activity at human GR expressed in CV1 cells by GRE activation assay. It is filed as functional, cell-based, CV-1.

In general, Ki refers to a dissociation constant, usually derived from enzyme kinetics or from competition with a known ligand. Read a low Ki as tighter binding. The term EC50 denotes the concentration at which the effect is half-maximal. Low readings indicate an effect from little substance, high ones a need for much substance.

Molecules are shown by their SMILES.

As for `COc1c(O)ccc2c1-c1ccc3c(c1/C(=C/c1sccc1C(O)C(F)(F)F)O2)C(C)=CC(C)(C)N3` (racemic), the Ki on Glucocorticoid receptor [1] was found to be 1.4 nM; at Progesterone receptor, 1780 nM; in experiment [2], 670 nM; at Androgen receptor, 1900 nM. The Efficacy with RPMI-8226 [3] turned out to be 52%; with RPMI-8226 [4] it was 89%; in the experiment with RPMI-8226 [5] it was 97%. The compound further gave a 50% effective concentration (EC50) at Glucocorticoid receptor [6] of 0.3 nM.
